Laboratory results: ChEMBL document CHEMBL1138431, “Synthesis and cytotoxic activities of 4,5-diarylisoxazoles” (Bioorg Med Chem Lett, 2007)

Assays:
HepG2 [1] = assay: Cytotoxicity against human HepG2 cells; format: functional, cell-based
In short: (§1)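 Cells were grown under previously described culture conditions and tested in an MTT colorimetric assay.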

HepG2 [2] = assay: Cell cycle arrest in human HepG2 cells assessed as accumulation at G2/M phase at 10 nM after 24 hrs relative to control
HepG2 [3] = assay: Cell cycle arrest in human HepG2 cells assessed as accumulation at S phase at 10 nM after 24 hrs relative to control
HepG2 [4] = assay: Cell cycle arrest in human HepG2 cells assessed as accumulation at G0/G1 phase at 10 nM after 24 hrs relative to control
[5] = Cytotoxicity against human […] cells; format: functional, cell-based; in short: as §1
HeLa = assay: Cytotoxicity against human HeLa cells; format: functional, cell-based; in short: as §1

Row | SMILES | IC50 (HepG2 [1]) | Activity (HepG2 [2]) | Activity (HepG2 [3]) | Activity (HepG2 [4]) | IC50 [5] | IC50 (HeLa)
1 | COc1ccc(-c2cnoc2-c2cc(OC)c(OC)c(OC)c2)cc1N | 0.065 nM | 69.8% | 27.4% | 2.81% | 0.135 nM | 0.022 nM
2 | COc1ccc(/C=C\c2cc(OC)c(OC)c(OC)c2)cc1O [COMBRETASTATIN A4] | 0.14 nM | 79.3% | 19% | 1.68% | 0.01 nM | 2.75 nM
